Test results: ChEMBL document CHEMBL1157503, “Affinity of 3-acyl substituted 4-quinolones at the benzodiazepine site of GABA(A) receptors” (Bioorg Med Chem, 2008)

Key:
Homo sapiens [1] = organism: Homo sapiens; assay: Selectivity ratio of Ki for human recombinant GABAA alpha-3-beta-2-gamma-2S receptor to Ki for human recombinant GABAA alpha-1-beta-2-gamma-2S receptor
Procedure, shortened: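 Ratio of the Ki at human α3β2γ2s to the Ki at human α1β2γ2s, both from ³H-flumazenil (1 nM) displacement in HEK 293 membranes (40 min, 0–4 °C, 1 µM clonazepam nonspecific).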

[2] = Displacement of [3H]flumazenil from GABAA receptor in rat cortical membrane; assay type: cell membranes
Procedure, shortened: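 Rat cortex homogenized in Tris-HCl (30 mM, pH 7.4), washed by repeated centrifugation at 27,000g, incubated 30 min at 37 °C, then stored at −20 °C. About 50 µg protein per 0.55 ml assay in Tris-citrate (50 mM, pH 7.1) was incubated with 1 nM ³H-flumazenil for 40 min at 0–4 °C, then filtered on GF/C. Nonspecific binding was set with 1 µM clonazepam.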

[3] = Displacement of [3H]flumazenil from human recombinant GABAA alpha-3-beta-2-gamma-2S receptor expressed in HEK293 cells; assay type: cell-based
Procedure, shortened: (§1)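 HEK 293 membranes expressing human α1β2γ2s, α2β2γ2s or α3β2γ2s receptors, about 25 µg protein per 0.55 ml assay in Tris-citrate (50 mM, pH 7.1). Incubated with 1 nM ³H-flumazenil (final) for 40 min at 0–4 °C, then GF/C filtration and ice-cold washes. Nonspecific binding was set with 1 µM clonazepam. […] Mean ± SD of three determinations.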

[4] = molecular target: T1, GABA-A receptor; alpha-1/beta-2/gamma-2 (Homo sapiens, UniProt P14867+P18507+P47870); assay: Displacement of [3H]flumazenil from human recombinant GABAA alpha-1-beta-2-gamma-2S receptor expressed in HEK293 cells; assay type: cell-based; procedure, shortened: as §1
T1 sequence (P14867 whole entry): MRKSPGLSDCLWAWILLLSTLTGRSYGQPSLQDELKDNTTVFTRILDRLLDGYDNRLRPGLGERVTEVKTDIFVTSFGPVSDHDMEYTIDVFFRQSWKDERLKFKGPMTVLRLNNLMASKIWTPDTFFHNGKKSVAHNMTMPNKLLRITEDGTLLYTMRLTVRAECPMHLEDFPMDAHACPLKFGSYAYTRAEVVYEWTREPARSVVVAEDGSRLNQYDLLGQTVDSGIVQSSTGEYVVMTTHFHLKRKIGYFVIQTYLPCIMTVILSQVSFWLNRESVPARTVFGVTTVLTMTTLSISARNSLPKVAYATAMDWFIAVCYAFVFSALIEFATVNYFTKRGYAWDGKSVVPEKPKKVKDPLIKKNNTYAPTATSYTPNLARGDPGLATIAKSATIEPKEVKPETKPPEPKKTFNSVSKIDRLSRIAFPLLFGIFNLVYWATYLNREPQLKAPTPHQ
T1 sequence (P47870 whole entry): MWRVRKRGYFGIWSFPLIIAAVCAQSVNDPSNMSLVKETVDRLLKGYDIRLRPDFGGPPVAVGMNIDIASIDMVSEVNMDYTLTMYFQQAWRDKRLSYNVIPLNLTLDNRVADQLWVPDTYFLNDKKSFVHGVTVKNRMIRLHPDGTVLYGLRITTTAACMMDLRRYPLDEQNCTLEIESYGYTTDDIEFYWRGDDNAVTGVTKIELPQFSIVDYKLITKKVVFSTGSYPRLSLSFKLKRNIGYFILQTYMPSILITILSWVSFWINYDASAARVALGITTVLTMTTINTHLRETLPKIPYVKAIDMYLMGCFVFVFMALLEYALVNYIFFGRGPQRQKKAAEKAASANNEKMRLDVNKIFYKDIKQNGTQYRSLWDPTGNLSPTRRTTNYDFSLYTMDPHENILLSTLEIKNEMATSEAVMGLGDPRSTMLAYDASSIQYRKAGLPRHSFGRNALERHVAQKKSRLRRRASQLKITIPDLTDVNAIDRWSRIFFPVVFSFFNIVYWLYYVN
T1 sequence (P18507 whole entry): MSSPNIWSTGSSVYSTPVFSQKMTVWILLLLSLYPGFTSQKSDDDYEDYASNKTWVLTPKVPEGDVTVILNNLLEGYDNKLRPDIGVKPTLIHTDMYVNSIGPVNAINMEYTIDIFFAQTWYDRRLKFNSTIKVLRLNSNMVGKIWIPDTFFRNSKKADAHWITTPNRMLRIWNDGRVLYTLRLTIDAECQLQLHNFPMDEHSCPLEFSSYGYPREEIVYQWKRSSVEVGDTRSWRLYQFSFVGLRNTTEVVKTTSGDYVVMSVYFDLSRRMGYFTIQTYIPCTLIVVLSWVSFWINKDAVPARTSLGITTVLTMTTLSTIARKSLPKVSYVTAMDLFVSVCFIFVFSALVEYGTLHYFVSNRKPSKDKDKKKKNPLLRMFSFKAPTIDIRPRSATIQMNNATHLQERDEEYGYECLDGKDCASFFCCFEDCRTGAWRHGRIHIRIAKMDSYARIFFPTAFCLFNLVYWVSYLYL

[5] = Displacement of [3H]flumazenil from human recombinant GABAA alpha-2-beta-2-gamma-2S receptor expressed in HEK293 cells; assay type: cell-based; procedure, shortened: as §1
Homo sapiens [6] = organism: Homo sapiens; assay: Selectivity ratio of Ki for human recombinant GABAA alpha-2-beta-2-gamma-2S receptor to Ki for human recombinant GABAA alpha-1-beta-2-gamma-2S receptor
Procedure, shortened: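 Displacement of 1 nM [3H]flumazenil from HEK 293 membranes expressing human α2β2γ2s or α1β2γ2s receptors (about 25 µg protein per 0.55 ml), in 50 mM Tris-citrate pH 7.1, 40 min at 0–4 °C. Filtered on glass fibre. Nonspecific binding with 1 µM clonazepam. IC50 from 4–6 concentrations. […] Ratio is Ki α2/Ki α1.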

Ratio Ki (Homo sapiens [1]) | Ki [2] | Ki [4] | SMILES | Ki [3] | Ki [5] | Ratio Ki (Homo sapiens [6])
18 | 0.27 nM | 0.12 nM | CCCCC(=O)c1c[nH]c2ccc(Cc3cccnc3)cc2c1=O | 2.2 nM | – | –
7 | 0.9 nM | 0.38 nM | CCCCC(=O)c1c[nH]c2ccc(CC)cc2c1=O | 2.8 nM | 1.6 nM | 4
– | 19 nM | – | CCc1ccc2[nH]cc(C(=O)CCC(C)(C)C)c(=O)c2c1 | – | – | –
– | 2.5 nM | – | CCc1ccc2[nH]cc(C(=O)CCC(C)C)c(=O)c2c1 | – | – | –
2 | 0.42 nM | 0.53 nM | CCCCC(=O)c1c[nH]c2ccc(CCc3ccccc3)cc2c1=O | 1.1 nM | 1.7 nM | 3
– | 0.87 nM | – | CCCCC(=O)c1c[nH]c2ccc([N+](=O)[O-])cc2c1=O | – | – | –
– | 0.98 nM | – | CCCCCC(=O)c1c[nH]c2ccc(CC)cc2c1=O | – | – | –
– | 0.54 nM | – | CCCCC(=O)c1c[nH]c2ccc(Br)cc2c1=O | – | – | –
16 | 0.23 nM | 0.14 nM | CCCCC(=O)c1c[nH]c2ccc(Cc3ccccn3)cc2c1=O | 2.2 nM | – | –
– | 18 nM | – | CCc1ccc2[nH]cc(C(=O)CC(C)CC)c(=O)c2c1 (stereo unspecified) | – | – | –
9 | 2.2 nM | 0.97 nM | CCCCC(=O)c1c[nH]c2ccccc2c1=O | 9.2 nM | – | –
5 | 0.53 nM | 0.39 nM | CCCCC(=O)c1c[nH]c2ccc(Cc3ccncc3)cc2c1=O | 2.1 nM | 2.7 nM | 7
– | 30 nM | – | CCc1ccc2[nH]cc(C(=O)CC3CCCCC3)c(=O)c2c1 | – | – | –
– | 2.1 nM | – | CCCCCCC(=O)c1c[nH]c2ccc(CC)cc2c1=O | – | – | –

More lines, now with the values behind:

SMILES | Ratio Ki (Homo sapiens [1]) | Ki [2] | Ki [4] | Ki [3] | Ki [5] | Ratio Ki (Homo sapiens [6])
CCOC(=O)c1cnc2ccc(CC)cc2c1O | 9 | 20 nM | 5.9 nM | 52 nM | – | –
CCCC(=O)c1c[nH]c2ccc(Cc3ccccc3)cc2c1=O | 13 | 0.22 nM | 0.12 nM | 1.56 nM | 0.81 nM | 7
CCCCC(=O)c1c[nH]c2ccc(-c3ccccc3)cc2c1=O | – | 28 nM | – | – | – | –
CCOC(=O)c1cnc2ccc(Cc3ccccc3)cc2c1O | – | – | 0.27 nM | – | – | –
CCCCC(=O)c1c[nH]c2ccc(CCCc3ccccc3)cc2c1=O | 4 | 2.5 nM | 3.2 nM | 14.3 nM | 16 nM | 5
CCOC(=O)c1c[nH]c2ccc(Cc3ccccc3)cc2c1=O | 27 | 1.4 nM | – | 7.2 nM | – | –
CCc1ccc2[nH]cc(C(=O)CC3CCCC3)c(=O)c2c1 | 15 | 7.9 nM | 5.1 nM | 74 nM | 31 nM | 6
CCc1ccc2[nH]cc(C(=O)Cc3ccccc3)c(=O)c2c1 | – | 69 nM | – | – | – | –
O=C(CC1CCCC1)c1c[nH]c2ccc(Cc3ccccc3)cc2c1=O | 25 | 1 nM | 0.51 nM | 13 nM | – | –
CCCCC(=O)c1c[nH]c2ccc(Cc3ccc4ccccc4c3)cc2c1=O | 3 | 1.3 nM | 2.7 nM | 8.8 nM | 22 nM | 8
O=C(CC1CCCC1)c1c[nH]c2ccc(Cc3cccnc3)cc2c1=O | 26 | 1.5 nM | 0.88 nM | 23 nM | – | –
CCCCC(=O)c1c[nH]c2ccc(Cc3ccccc3)cc2c1=O | 5 | 0.17 nM | 0.12 nM | 0.61 nM | 0.4 nM | 3
